Data set [1] concerns the target Disintegrin and metalloproteinase domain-containing protein 17 (Homo sapiens, UniProt P78536). Nature of the data set: Inhibition of Tumor necrosis factor alpha secretion in LPS-stimulated human whole blood assay. The class given is functional, tissue-based.
The target of data set [2] is T1, Disintegrin and metalloproteinase domain-containing protein 17 (Sus scrofa, UniProt O77636). Nature of the data set: Inhibitory activity against porcine Tumor necrosis factor alpha converting enzyme.
T1 sequence (O77636 whole entry, the tested form may be a part): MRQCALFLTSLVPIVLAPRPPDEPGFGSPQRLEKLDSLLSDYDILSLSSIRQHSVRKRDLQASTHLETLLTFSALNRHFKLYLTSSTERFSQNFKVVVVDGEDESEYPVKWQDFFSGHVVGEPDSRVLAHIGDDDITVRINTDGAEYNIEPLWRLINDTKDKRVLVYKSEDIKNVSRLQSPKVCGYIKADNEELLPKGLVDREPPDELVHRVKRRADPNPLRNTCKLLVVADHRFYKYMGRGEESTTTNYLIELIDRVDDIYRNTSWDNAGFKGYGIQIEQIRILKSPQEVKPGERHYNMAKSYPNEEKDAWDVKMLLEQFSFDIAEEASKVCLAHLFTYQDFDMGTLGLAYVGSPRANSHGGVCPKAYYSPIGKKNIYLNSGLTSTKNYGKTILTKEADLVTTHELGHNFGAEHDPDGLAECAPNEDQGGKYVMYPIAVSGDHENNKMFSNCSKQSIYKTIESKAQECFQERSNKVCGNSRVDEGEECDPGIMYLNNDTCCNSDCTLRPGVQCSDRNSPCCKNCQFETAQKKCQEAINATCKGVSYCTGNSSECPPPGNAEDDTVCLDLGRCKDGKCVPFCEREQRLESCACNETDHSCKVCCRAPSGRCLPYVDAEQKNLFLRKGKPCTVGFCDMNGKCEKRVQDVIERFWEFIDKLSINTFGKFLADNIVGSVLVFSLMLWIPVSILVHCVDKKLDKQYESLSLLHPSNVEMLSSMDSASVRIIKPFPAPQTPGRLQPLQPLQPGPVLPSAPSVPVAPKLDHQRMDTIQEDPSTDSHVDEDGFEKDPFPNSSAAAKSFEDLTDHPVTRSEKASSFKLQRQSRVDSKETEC
A further data set deals with T2, Interstitial collagenase (Homo sapiens, UniProt P03956).
T2 sequence (P03956 whole entry): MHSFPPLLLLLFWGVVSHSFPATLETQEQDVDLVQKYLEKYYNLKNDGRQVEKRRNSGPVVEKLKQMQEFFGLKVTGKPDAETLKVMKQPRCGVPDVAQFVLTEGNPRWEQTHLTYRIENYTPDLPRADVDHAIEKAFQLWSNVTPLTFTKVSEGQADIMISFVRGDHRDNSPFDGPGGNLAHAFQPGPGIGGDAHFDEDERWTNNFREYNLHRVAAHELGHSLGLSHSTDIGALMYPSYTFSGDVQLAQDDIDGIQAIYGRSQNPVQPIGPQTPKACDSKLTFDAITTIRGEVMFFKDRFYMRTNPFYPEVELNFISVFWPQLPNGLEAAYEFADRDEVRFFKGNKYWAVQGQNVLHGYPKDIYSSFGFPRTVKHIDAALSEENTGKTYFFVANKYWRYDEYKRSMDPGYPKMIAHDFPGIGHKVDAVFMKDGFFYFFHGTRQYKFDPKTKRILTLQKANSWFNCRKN
Nature of the data set: Affinity towards Matrix metalloprotease-1 (MMP-1).

Data set [3] concerns the target 72 kDa type IV collagenase (Homo sapiens, UniProt P08253). Nature of the data set: Affinity for Matrix metalloprotease-2 (MMP-2).
Data set [4] deals with Matrix metalloproteinase-9 (Homo sapiens, UniProt P14780). Nature of the data set: Affinity towards Matrix metalloprotease-9 (MMP-9).
Chain of Matrix metalloproteinase-9 (P14780 whole entry): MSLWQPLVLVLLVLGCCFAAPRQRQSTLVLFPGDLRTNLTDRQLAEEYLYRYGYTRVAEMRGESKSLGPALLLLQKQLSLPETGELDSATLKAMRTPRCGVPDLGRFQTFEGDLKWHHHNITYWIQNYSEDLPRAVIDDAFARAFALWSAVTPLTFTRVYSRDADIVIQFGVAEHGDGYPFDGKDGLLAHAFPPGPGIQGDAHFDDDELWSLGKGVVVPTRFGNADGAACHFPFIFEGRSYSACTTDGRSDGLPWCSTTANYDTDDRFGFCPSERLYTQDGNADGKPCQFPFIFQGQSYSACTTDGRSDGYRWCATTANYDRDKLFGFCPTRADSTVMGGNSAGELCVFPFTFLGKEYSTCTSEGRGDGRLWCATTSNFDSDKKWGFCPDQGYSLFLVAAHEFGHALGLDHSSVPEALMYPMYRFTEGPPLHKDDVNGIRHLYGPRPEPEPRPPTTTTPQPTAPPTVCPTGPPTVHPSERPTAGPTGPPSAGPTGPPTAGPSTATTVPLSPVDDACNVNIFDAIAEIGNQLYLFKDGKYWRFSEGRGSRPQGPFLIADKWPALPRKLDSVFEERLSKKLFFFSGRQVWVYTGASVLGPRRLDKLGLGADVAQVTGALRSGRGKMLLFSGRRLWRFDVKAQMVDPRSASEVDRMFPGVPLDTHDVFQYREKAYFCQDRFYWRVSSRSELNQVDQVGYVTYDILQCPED
The subject of data set [5] is Rattus norvegicus. Nature of the data set: (§1) The compound was administered intravenously at a dose of 4 mg/Kg for determination of systemic clearance. The class given is functional, organism-based. The method, boiled down:
(§2)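 Sprague Dawley rats and Beagle dogs were dosed in cassette fashion, iv at 4 mg/kg or orally at 8 mg/kg. Plasma samples were analysed by LC–MS–MS. The iv arm gave clearance, volume of distribution at steady state, terminal half-life and AUC. The oral arm gave tmax and bioavailability. Two animals were used per dosing group.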

The subject of data set [6] is Canis familiaris. The data set can be described thus: (§3) The compound was administered intravenously at a dose of 4 mg/Kg for determination area under curve. The format is functional, organism-based. The settings on record: Canis lupus familiaris. The method, boiled down:
as §2

The test system of data set [7] is Rattus norvegicus. The data set is described as §3. The class given is functional, organism-based. The essentials: as §2
The subject of data set [8] is Canis familiaris. The data set can be described thus: (§4) The compound was administered intravenously at a dose of 4 mg/Kg for determination of terminal half life. The format is functional, organism-based. The settings on record: Canis lupus familiaris. The essentials:
(§5)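 Cassette dosing in Sprague Dawley rats and Beagle dogs, given intravenously at 4 mg/kg. Plasma samples were analysed by LC–MS–MS, and terminal half-life was derived from the plasma profile. Two animals per dosing group.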

Data set [9] has as its system Rattus norvegicus. Described as §4. The class given is functional, organism-based. The essentials:
as §5

The test system of data set [10] is Canis familiaris. The data set can be described thus: (§6) The compound was administered orally at a dose of 8 mg/Kg for determination of t max. The settings on record: Canis lupus familiaris. The format is functional, organism-based. The method, boiled down: as §2
Data set [11] has as its system Rattus norvegicus. The data set is described as §6. The class given is functional, organism-based. The essentials:
as §2

In the next data set the target is Collagenase 3 (Homo sapiens, UniProt P45452). Nature of the data set: Affinity for Matrix metalloprotease-13 (MMP-13).
Data set [12] can be described thus: as §1. The class given is ADME, organism-based, Canis lupus familiaris. The settings on record: dog, in vivo, iv. The essentials: as §2
The nature of data set [13]: (§7) The compound was administered intravenously at a dose of 4 mg/Kg for determination of volume of distribution at steady state. The format is ADME, organism-based. The settings on record: rat, in vivo, iv, read-out: Vss. The method, boiled down: as §2
In data set [14] the target is Matrix metalloproteinase-16 (Homo sapiens, UniProt P51512). Nature of the data set: Affinity for Matrix metalloprotease-16 (MMP-16).
Chain of Matrix metalloproteinase-16 (P51512 whole entry): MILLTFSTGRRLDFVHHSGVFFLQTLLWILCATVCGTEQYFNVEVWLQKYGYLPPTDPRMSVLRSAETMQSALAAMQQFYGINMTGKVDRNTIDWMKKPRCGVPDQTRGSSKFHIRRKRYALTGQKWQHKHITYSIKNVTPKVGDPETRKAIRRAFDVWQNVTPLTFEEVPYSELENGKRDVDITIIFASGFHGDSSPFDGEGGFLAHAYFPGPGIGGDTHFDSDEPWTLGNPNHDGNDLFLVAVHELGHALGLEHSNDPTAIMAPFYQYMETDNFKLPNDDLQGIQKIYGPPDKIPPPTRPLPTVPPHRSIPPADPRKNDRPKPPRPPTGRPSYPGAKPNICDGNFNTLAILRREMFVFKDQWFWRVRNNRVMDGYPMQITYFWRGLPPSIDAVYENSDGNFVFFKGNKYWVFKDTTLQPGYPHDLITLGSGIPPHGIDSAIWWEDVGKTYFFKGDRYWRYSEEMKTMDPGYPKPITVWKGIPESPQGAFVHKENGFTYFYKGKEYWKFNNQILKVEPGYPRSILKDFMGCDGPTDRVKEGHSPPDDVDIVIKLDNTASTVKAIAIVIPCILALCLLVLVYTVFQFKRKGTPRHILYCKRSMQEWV
In another data set the target is T3, Matrilysin (Homo sapiens, UniProt P09237).
T3 sequence (P09237 whole entry): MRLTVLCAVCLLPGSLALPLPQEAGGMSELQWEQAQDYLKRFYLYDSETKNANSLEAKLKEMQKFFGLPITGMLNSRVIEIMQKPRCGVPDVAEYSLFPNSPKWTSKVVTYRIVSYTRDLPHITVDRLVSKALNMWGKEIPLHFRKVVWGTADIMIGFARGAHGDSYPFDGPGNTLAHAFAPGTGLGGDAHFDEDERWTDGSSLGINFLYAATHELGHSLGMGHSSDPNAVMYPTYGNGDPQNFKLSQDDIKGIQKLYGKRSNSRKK
Nature of the data set: Affinity for Matrix metalloprotease-7 (MMP-7).

Data set [15] is described as follows: (§8) Bioavailability (dose 8 mg/kg p.o.). The settings on record: rat, in vivo, po. The format is ADME, organism-based. The method, boiled down:
as §2

Data set [16] can be described thus: as §8. The format is ADME, organism-based, Canis lupus familiaris. The note with it: dog, in vivo, po. The essentials:
as §2

For data set [17], the target named is Matrix metalloproteinase-14 (Homo sapiens, UniProt P50281). The data set can be described thus: Affinity for Matrix metalloprotease-14 (MMP-14).
Data set [18] has as its target T1, Disintegrin and metalloproteinase domain-containing protein 17. The data set can be described thus: Affinity for Tumor necrosis factor alpha converting enzyme (TACE).
A further data set has as its target Stromelysin-1 (Homo sapiens, UniProt P08254). The data set can be described thus: Affinity for Matrix metalloprotease-3 (MMP-3).
For a further data set, the target named is Neutrophil collagenase (Homo sapiens, UniProt P22894). The data set can be described thus: Affinity for Matrix metalloprotease-8 (MMP-8).
Chain of Neutrophil collagenase (P22894 whole entry): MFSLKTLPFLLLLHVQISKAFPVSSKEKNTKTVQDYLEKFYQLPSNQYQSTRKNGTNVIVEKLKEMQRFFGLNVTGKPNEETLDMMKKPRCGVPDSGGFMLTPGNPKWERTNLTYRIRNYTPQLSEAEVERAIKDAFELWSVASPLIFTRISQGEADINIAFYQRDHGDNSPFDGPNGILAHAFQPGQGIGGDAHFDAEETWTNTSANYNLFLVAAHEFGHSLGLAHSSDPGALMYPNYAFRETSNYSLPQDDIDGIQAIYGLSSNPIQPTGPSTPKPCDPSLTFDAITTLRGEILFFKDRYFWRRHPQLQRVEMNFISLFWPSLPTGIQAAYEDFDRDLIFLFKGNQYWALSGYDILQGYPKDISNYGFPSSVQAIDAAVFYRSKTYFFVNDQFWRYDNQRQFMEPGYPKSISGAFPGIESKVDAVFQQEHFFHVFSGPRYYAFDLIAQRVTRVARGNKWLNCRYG
A short description of data set [19]: as §7. The note with it: dog, in vivo, iv, read-out: Vss. The format is ADME, organism-based, Canis lupus familiaris. The method, boiled down: as §2
Data set [20] deals with Matrix metalloproteinase-15 (Homo sapiens, UniProt P51511). The data set can be described thus: Affinity for Matrix metalloprotease-15 (MMP-15).

Molecules are shown by their SMILES. Some results are limits rather than exact numbers.

In general, IC50 refers to the midpoint of a concentration-inhibition curve. Lower therefore signals greater potency. As a reminder, the Ki is the equilibrium dissociation constant of an inhibitor or competing ligand from its target. Higher therefore signals a looser hold on the target. As usually defined, the clearance is the rate of elimination divided by the concentration. As a reminder, the bioavailability is dose-corrected exposure relative to a reference, in per cent. Read a high bioavailability as good availability.

Chain of Disintegrin and metalloproteinase domain-containing protein 17 (Homo sapiens, UniProt P78536) (P78536 whole entry, the tested form may be a part): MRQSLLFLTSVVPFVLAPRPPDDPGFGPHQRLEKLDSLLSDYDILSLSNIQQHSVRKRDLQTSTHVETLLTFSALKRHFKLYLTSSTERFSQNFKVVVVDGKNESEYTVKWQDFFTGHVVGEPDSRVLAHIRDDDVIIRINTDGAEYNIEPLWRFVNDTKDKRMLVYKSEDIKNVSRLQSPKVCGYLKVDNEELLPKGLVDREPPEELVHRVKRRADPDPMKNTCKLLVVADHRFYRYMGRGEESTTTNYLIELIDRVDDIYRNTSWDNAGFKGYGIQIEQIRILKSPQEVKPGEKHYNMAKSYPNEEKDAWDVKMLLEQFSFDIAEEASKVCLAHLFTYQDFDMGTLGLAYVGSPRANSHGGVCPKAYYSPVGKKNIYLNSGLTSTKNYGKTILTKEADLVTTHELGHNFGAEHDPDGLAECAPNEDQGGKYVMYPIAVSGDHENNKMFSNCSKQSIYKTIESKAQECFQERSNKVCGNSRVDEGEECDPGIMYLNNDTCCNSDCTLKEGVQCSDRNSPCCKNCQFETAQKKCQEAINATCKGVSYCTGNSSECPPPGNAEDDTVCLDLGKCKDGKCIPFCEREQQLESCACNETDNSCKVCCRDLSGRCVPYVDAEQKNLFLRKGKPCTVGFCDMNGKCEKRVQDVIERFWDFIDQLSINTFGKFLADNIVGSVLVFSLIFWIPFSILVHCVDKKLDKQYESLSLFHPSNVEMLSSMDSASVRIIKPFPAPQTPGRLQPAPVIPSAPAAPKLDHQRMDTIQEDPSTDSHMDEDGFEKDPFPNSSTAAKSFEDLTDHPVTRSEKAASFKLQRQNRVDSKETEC
Chain of 72 kDa type IV collagenase (P08253 whole entry): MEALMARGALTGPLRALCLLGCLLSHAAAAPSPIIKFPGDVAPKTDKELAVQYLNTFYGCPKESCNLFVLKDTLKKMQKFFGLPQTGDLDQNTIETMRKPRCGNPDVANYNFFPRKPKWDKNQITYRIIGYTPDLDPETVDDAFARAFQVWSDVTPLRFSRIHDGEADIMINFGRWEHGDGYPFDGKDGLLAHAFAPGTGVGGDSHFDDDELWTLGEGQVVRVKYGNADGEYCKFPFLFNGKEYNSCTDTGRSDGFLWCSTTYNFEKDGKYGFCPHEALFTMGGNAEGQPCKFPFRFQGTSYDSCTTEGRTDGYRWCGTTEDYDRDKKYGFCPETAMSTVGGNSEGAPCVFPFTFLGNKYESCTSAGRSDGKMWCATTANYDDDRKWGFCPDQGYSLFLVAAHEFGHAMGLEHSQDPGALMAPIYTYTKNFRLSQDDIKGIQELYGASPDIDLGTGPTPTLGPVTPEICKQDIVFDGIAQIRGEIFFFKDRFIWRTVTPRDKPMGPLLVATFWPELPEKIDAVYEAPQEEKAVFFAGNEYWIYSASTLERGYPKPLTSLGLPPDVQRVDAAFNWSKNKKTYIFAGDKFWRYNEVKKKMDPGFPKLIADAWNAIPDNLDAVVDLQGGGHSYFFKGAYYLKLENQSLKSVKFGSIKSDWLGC
Chain of Stromelysin-1 (P08254 whole entry): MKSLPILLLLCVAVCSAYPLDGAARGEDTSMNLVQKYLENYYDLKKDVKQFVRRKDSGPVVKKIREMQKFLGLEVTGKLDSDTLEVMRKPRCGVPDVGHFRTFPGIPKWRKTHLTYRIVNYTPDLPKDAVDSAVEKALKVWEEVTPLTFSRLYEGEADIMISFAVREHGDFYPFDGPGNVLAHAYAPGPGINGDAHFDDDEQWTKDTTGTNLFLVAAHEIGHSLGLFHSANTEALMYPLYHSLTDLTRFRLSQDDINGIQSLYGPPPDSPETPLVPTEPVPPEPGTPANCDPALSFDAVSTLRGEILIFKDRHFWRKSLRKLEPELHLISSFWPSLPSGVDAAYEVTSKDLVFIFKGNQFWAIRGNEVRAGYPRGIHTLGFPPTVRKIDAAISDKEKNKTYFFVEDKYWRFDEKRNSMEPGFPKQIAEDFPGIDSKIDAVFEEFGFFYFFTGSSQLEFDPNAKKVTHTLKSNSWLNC

On to `Cc1cncc(C)c1COc1ccc([C@]2(C)CCN([C@H](C)C(=O)NO)C2=O)cc1` (stereo in doubt; 5p), for which the IC50 in data set [1] was found to be 8100 nM; in data set [2], 16 nM.

Consider `C[C@H](C(=O)NO)N1CC[C@@](C)(c2ccc(OCc3ccc([N+](=O)[O-])cc3)cc2)C1=O`, for which the Ki is over 5000 nM on Interstitial collagenase, 11 nM in data set [3] and 40 nM in data set [4]. Besides, the IC50 in data set [2] worked out at 6 nM.

For `C[C@H](C(=O)NO)N1CC[C@@](C)(c2ccc(-c3ccccc3)cc2)C1=O`, the Ki is 2290 nM on Interstitial collagenase, 82 nM in [3] and 35 nM in data set [4]. The molecule also returned an IC50 in [2] of 13000 nM.

For the molecule `C[C@H](C(=O)NO)N1CC[C@@](C)(c2ccccc2)C1=O`, the Ki on Interstitial collagenase was found to be 221 nM; in data set [3] it was 108 nM; in data set [4], 242 nM. Further, the IC50 in [2] was determined as 2200 nM.

In the data set with Rattus norvegicus [5], `Cc1cc(COc2ccc([C@]3(C)CCN([C@H](C)C(=O)NO)C3=O)cc2)c2ccccc2n1` (stereo in doubt) [listing 1 of 2 here] returned a CL (mL.min-1.kg-1) of 35. For the same molecule, the AUC with Canis familiaris [6] is 4430 ng·h/mL; with Rattus norvegicus [7] it was 1810 ng·h/mL. Also, the values for the T1/2 in the data set on Canis familiaris [8] and in the data set with Rattus norvegicus [9] were 7.1 h and 11.8 h, respectively. In addition, the Tmax in the data set with Canis familiaris [10] and in the data set with Rattus norvegicus [11] was 0.38 h each time.

For `C[C@H](C(=O)NO)N1CC[C@@](C)(c2ccc(OCc3cc(C(F)(F)F)cc(C(F)(F)F)c3)cc2)C1=O`, the figures for the Ki (on Interstitial collagenase; in data set [3]; in data set [4]) were over 5000 nM, over 3000 nM and over 2000 nM, respectively. The same molecule had an IC50 in data set [2] of 2 nM.

Consider `C[C@H](C(=O)NO)N1CC[C@@](C)(c2ccc(OCc3ccncc3)cc2)C1=O`, for which the concentration for half-maximal inhibition (IC50) in [1] was 5900 nM; in data set [2] it was 21 nM.

As to `C[C@H](C(=O)NO)N1CC[C@@](C)(c2ccc(OCc3ccccc3)cc2)C1=O`, the Ki at Interstitial collagenase was over 5000 nM; in data set [3], 19 nM; in data set [4], 29 nM. In [2], this molecule yielded an IC50 of 4 nM.

Regarding `C[C@H](C(=O)NO)N1CC[C@@](C)(c2ccc(OCc3cccc([N+](=O)[O-])c3)cc2)C1=O`, the Ki on Interstitial collagenase is over 5000 nM; in data set [3] it was 38 nM; in [4], 39 nM. Moreover, in data set [2], the IC50 stood at 6 nM.

On to `CC(C)Cc1ccc([C@]2(C)CCN([C@H](C)C(=O)NO)C2=O)cc1`, for which the Ki on Interstitial collagenase worked out at 4000 nM; in data set [3] it was 701 nM; in data set [4] it was 586 nM. This molecule also came in with an IC50 in data set [2] of 1000 nM.

As for `COc1cc(COc2ccc([C@]3(C)CCN([C@H](C)C(=O)NO)C3=O)cc2)cc(OC)c1`, the Ki on Interstitial collagenase was over 5000 nM; in data set [3] it was over 3000 nM; in [4], over 2000 nM. Further, in data set [2], the IC50 turned out to be 7 nM.

In the case of `C[C@H](C(=O)NO)N1CC[C@@](C)(c2ccc(OCc3ccnc4ccccc34)cc2)C1=O`, the IC50 in data set [1] was found to be 2250 nM; in data set [2], 1.8 nM.

In the case of `C[C@H](C(=O)NO)N1CC[C@@](C)(c2ccc(OCc3ccccc3[N+](=O)[O-])cc2)C1=O`, the Ki was over 5000 nM at Interstitial collagenase, 35 nM in data set [3] and 66 nM in data set [4]. Further, the IC50 in [2] is 4 nM.

For the molecule `Cc1cncc(C)c1COc1ccc([C@]2(C)CCN([C@H](C)C(=O)NO)C2=O)cc1` (stereo in doubt; 5q), the IC50 in data set [1] was 6600 nM; in data set [2] it was 3 nM.

On to `Cc1cc(COc2ccc([C@]3(C)CCN([C@H](C)C(=O)NO)C3=O)cc2)c2ccccc2n1` (stereo in doubt; 5s), for which the IC50 in [2] stood at 1 nM. In other words, the single-digit nanomolar range.

For `C[C@H](C(=O)NO)N1CC[C@@](C)(c2ccc(Oc3ccccc3)cc2)C1=O`, the values for the Ki (on Interstitial collagenase; in data set [3]; in data set [4]) were 143 nM, under 2.8 nM and under 2.1 nM, respectively. Moreover, in data set [2], the IC50 came out at 185 nM.

Take `Cc1cc(C)cc(COc2ccc([C@]3(C)CCN([C@H](C)C(=O)NO)C3=O)cc2)c1`: the Ki is 4750 nM at Interstitial collagenase, 5810 nM in data set [3] and 1630 nM in data set [4]. Moreover, the IC50 in [2] is 4 nM.

On to `Cc1cc(COc2ccc([C@]3(C)CCN([C@H](C)C(=O)NO)C3=O)cc2)c2ccccc2n1` (stereo in doubt) [listing 2 of 2 here], for which the Ki stood at 1420 nM on Collagenase 3; 30000 nM on Interstitial collagenase; 2050 nM in data set [3]; 1600 nM in data set [14]; 259 nM on Matrilysin; 15900 nM in data set [17]. Further, the Ki in [4] stood at 10300 nM; in [18], 0.56 nM; at Stromelysin-1 it was 141 nM; on Neutrophil collagenase, 257 nM; in data set [20] it was 4000 nM. Besides, the clearance in [12] was 15.7 mL/min/kg. The Vd in [13] worked out at 2 L/kg; in [19], 0.93 L/kg. Also, the bioavailability in data set [15] was 41%; in [16], 32%.

In the case of `C[C@H](C(=O)NO)N1CC[C@@](C)(c2ccc(OC(C)(C)C)cc2)C1=O`, the 50% inhibitory concentration (IC50) in data set [2] is over 10000 nM.

For the molecule `COc1ccc([C@]2(C)CCN([C@H](C)C(=O)NO)C2=O)cc1`, the Ki at Interstitial collagenase came out at 92 nM; in data set [3], 4.8 nM; in data set [4], 9 nM. This molecule also displayed an IC50 in [2] of 887 nM.

For the molecule `C=CCOc1ccc([C@]2(C)CCN([C@H](C)C(=O)NO)C2=O)cc1`, the Ki on Interstitial collagenase amounted to 335 nM; in [3] it was 14 nM; in data set [4], 11 nM. In addition, 97 nM corresponded to half-maximal inhibition in data set [2] (IC50).

The record behind these values is ChEMBL document CHEMBL1135609, “Discovery of gamma-lactam hydroxamic acids as selective inhibitors of tumor necrosis factor alpha converting enzyme: design, synthesis, and structure-activity relationships” (J Med Chem, 2002).
